Compound activity (PubChem BioAssay)
CHO parental Ca: ATP-evoked calcium signal inhibitors, parental CHO, primary screen, counter-screen for OX1R antagonist project, cell-based, fluorescence, Fluo-8 calcium dye; parental CHO-K1, ATP-induced calcium, Fluo-8 fluorescence; inhibition, % at 5.6 µM; hit rate 0.63% among 330,000;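 active = inhibition above that plate's mean sample inhibition plus 3 SD, cut at about 26% in these data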;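 note: 0% = ATP-challenged DMSO wells and 100% = DMSO wells without ATP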
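Material – parental CHO cells · Reagent – ATP stimulus · Compound – single nominal dose of 5.6 µM per compound · Detection – Fluo-8 fluorescence · Read-out basis – percent inhibition of calcium signal · Controls – ATP-challenged DMSO wells low, unchallenged DMSO wells high · Repeats – no replicates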
GPR7 antag: GPR7 receptor antagonists, primary screen, cell-based, fluorescence, single concentration; AID 1861, 2009; GPR7-expressing cells, fluorescence antagonist assay; inhibition, % at 4.4 µM; hit rate 1.1% among 290,000; Neuropeptides B/W receptor type 1 (Homo sapiens), P48145; in the data active = inhibition above about 16%, passing the limit was not always enough;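 note: cells stimulated with the agonist NPW; 0% = agonist with vehicle and 100% = vehicle without agonist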
Target sequence (P48145 whole entry, looked up): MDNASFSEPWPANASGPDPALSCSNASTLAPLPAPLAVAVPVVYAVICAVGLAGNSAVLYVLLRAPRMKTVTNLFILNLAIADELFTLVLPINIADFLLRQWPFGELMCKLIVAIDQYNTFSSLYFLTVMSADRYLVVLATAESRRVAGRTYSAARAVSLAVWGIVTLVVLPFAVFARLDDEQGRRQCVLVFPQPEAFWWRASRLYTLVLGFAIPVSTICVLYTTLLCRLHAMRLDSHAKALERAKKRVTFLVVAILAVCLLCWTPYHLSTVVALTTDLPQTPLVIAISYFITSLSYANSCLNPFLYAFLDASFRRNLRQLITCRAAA
GalR3 antagonist: GalR3 antagonists in HEK293 cells, primary screen, cell-based, fluorescence readout. Galanin receptor type 3 (Homo sapiens), O60755. HEK293 GalR3-CNG cAMP membrane potential fluorescence; galR3 body fused to GalR1 C-terminus. hit rate 0.44% among 360,000. inhibition, % at 3 µM. AID 651719, 2012;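 active = inhibition above the screen-wide average plus 3 SD, cut at about 13% in these data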;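 note: forskolin and galanin both at EC90 stimulate the cells; cAMP rise reported by CNG channel membrane potential dye signal; 0% = forskolin plus galanin with DMSO and 100% = forskolin alone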
Target sequence (O60755 1-299 limits assumed): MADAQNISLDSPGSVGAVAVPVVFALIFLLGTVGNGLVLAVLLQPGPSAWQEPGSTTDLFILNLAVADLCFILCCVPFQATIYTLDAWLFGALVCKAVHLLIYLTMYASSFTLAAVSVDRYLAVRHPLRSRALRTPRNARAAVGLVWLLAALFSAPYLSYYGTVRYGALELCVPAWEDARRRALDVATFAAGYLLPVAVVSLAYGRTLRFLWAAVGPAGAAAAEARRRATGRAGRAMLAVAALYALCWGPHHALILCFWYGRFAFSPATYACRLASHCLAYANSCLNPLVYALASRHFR
OX1R antag-1: antagonists of human orexin 1 receptor (OX1R). hit rate 1.8% among 330,000. AID 485270, 2010. inhibition, % at 6.6 µM. OX1R-expressing cells, FRET antagonist read-out; in the data active = inhibition mostly above about 38%, no sharp cut-off; inactive = mostly below about 40%;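 note: 0% = agonist challenge alone and 100% = reference antagonist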
OX1R antag-2: OX1R (HCRTR1) antagonists, primary screen, fluorescence, CHO/OX1R cells, Fluo-8 calcium, orexin A; Orexin/Hypocretin receptor type 1 (Homo sapiens), O43613; Fluo-8 calcium fluorescence; inhibition, % at 5 µM; hit rate 0.43% among 330,000;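 active = inhibition above its plate's threshold, mean inhibition of all tested compounds on the plate plus 3 SD, cut at about 37% in these data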;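 note: 0% = orexin A challenge wells and 100% = SB-334867-A antagonist wells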
OX1R Ca confirm: OX1R (HCRTR1) antagonists, confirmation, fluorescence, CHO/OX1R cells, Fluo-8 calcium, orexin A; orexin A calcium Fluo-8 fluorescence; AID 492963, 2010; inhibition, % at 5 µM; shares compounds with OX1R antag-2; hit rate 38% among 1,100; in the data active = inhibition above about 29%;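 note: 0% = agonist challenge alone and 100% = reference antagonist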
CHO Ca counter: ATP-evoked calcium inhibition in parental CHO, counter-screen for OX1R antagonist project, cell-based, fluorescence, CHO-K1, triplicate; shares compounds with OX1R antag-2; ATP-induced calcium, Fluo-8 fluorescence; inhibition, % at 5.6 µM; hit rate 9.3% among 1,100;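 active = inhibition above a per-plate limit, the mean inhibition of that plate's test compounds plus 3 SD, cut at about 25% in these data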;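 note: 0% = ATP challenge with DMSO and 100% = DMSO without ATP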
The depositor's hits bear a star; x = no result shown. This is a sample that favours compounds with a hit; in the whole collection about 3.1% have one here.

SMILES | CHO parental Ca | GPR7 antag | GalR3 antagonist | OX1R antag-1 | OX1R antag-2 | OX1R Ca confirm | CHO Ca counter
COc1cc2ccc(C=O)cc2cc1OC | x | x | 5 | x | x | x | x
O=C(Nc1c2c(nn1-c1ccccc1)CS(=O)(=O)C2)C1CC1 | x | x | -7 | x | x | x | x
O=C(Nc1nnc(C2=COCCO2)o1)c1ccc(Cl)cc1 | -11 | -2 | -8 | 8 | -10 | x | x
Cc1ccc(OCCNC(=O)[C@@H](Cc2ccccc2)NC(=O)[C@H]2O[C@@H](n3ccc(=O)[nH]c3=O)[C@H](O)[C@@H]2O)cc1C | x | x | -7 | x | x | x | x
CC(OC(=O)CCNS(=O)(=O)c1ccccc1)C(=O)Nc1ccc(S(=O)(=O)N2CCCCC2)cc1 (stereo not drawn) | x | x | -6 | x | x | x | x
Cc1ccc(-c2cc(C(=O)N/N=C/c3ccccc3)n[nH]2)o1 | -8 | -3 | -9 | 20 | -17 | x | x
CC(C)[C@H](NS(=O)(=O)c1ccc(F)cc1F)C(=O)N1CCC[C@H]1C(=O)NCCc1ccccc1Cl | x | x | -5 | x | x | x | x
NC(=O)c1ccc(N2CCN(c3ccccc3F)CC2)c([N+](=O)[O-])c1 | 20 | 2 | 0 | 28 | 24 | 7 | 22
O=[N+]([O-])c1ccc(N/N=C/c2ccccc2O)cc1 | 27 | 29 | -8 | 17 | 34 | 24 | 17
Cc1ccc2cccc(OC(=O)c3cccnc3Oc3ccccc3)c2n1 | x | x | -8 | x | x | x | x
CCCCOCC1CN(CCCC)S(=O)(=O)c2c(cccc2N2CCCCC2)O1 (stereo not drawn) | x | x | -7 | x | x | x | x
O=C(Cc1ccccc1)N1O[C@H]2C=C[C@@H]1C2 | x | x | -1 | x | x | x | x
O=C(NNC(=S)NC1CCCCC1)c1sc2ccccc2c1Cl | -8 | 4 | -2 | 44 | -22 | x | x
CC(C)CC1C(=O)N(Cc2cn(CCC3OCCCO3)nn2)CCS(=O)(=O)N1Cc1ccc(-c2ccc(Cl)c(Cl)c2)cc1 (stereo not drawn) | x | x | -6 | x | x | x | x
COc1ccc(OCC(=O)N2CCN(S(=O)(=O)c3ccc4c(c3)OCCO4)CC2)cc1 | x | x | -8 | x | x | x | x
CN[C@H]1C[C@@H](c2ccccc2)N(C(C)=O)C[C@H]1CO | x | x | -1 | x | x | x | x
CCOc1ccc2nc(SCCNS(=O)(=O)c3ccccc3)sc2c1 | 9 | -9 | 1 | 26 | 50* | -4 | 0
Cc1cn([C@H]2C[C@H](O)[C@@H](/C=C/C(=O)NCc3ccc4c(c3)OCO4)O2)c(=O)[nH]c1=O | x | x | -6 | x | x | x | x
CCCCn1c(=N)n(CC(=O)c2ccc(Br)s2)c2ccccc21 | -1 | 7 | -4 | 9 | -18 | x | x
c1ccc(Cn2nnnc2C(c2cccs2)N2CCCCCC2)cc1 (stereo not drawn) | 4 | -10 | 2 | 9 | 38 | -15 | -13
COc1cccc(/C=N/NC(=O)c2cc3c(OC)cccc3[nH]2)c1O | -2 | -6 | -6 | 29 | -15 | x | x
O=C(Nc1nnc(-c2ccccc2Cl)o1)c1nc2ccccc2s1 | 20 | -4 | 3 | -1 | 31 | 6 | 1
O=C1CC(NCc2ccccc2F)C(=O)N1c1ccccc1 (stereo not drawn) | 5 | -2 | -5 | 1 | 43* | -2 | -4
N#Cc1ccc(-c2cccnc2)nc1SCC(=O)c1ccccc1 | 22 | 0 | -4 | 22 | 53* | 23 | 13
COc1ccc(C2=NCC(CSc3nnc(-c4ccc5c(c4)OCO5)o3)S2)cc1 (stereo not drawn) | 15 | -1 | -1 | 14 | 47* | 12 | -1
SMILES | CHO parental Ca | GPR7 antag | GalR3 antagonist | OX1R antag-1 | OX1R antag-2 | OX1R Ca confirm | CHO Ca counter
COc1cc(Cn2c(N)c(C#N)c3nc4ccccc4nc32)cc(OC)c1 | 19 | 4 | -3 | 28 | 28 | 33* | 6
Cc1ccc(C)c(NS(=O)(=O)c2cc(C(=O)Nc3cccc(N(C)S(C)(=O)=O)c3)ccc2C)c1 | 16 | 2 | -6 | 34 | 65* | 36* | -8
Cc1cccc(CC(Cc2nc3ccccc3[nH]2)c2nc3ccccc3[nH]2)c1 (stereo not drawn) | 16 | 13 | -6 | 7 | 36 | 19 | -4
O=C(COC(=O)c1cccc(S(=O)(=O)N2CCOCC2)c1)Nc1nc(-c2ccccc2Cl)cs1 | 23 | 4 | 2 | 9 | 33 | 36* | 26*
COc1cccc(CNC(=O)CCS(=O)(=O)c2cccc3nsnc23)c1 | -3 | 4 | -2 | 36 | -22 | x | x
COc1ccc(CNC(=O)C(c2ccc(C)o2)N(Cc2cccs2)C(=O)Cc2cccs2)cc1 (stereo not drawn) | 13 | -5 | -5 | 63 | 46* | 9 | -4
CCN(c1ccccc1)S(=O)(=O)c1cc(C(=O)Nc2ccc(F)c(F)c2)ccc1F | -2 | -4 | -7 | 37 | 27 | 38* | 9
CCOC(=O)[C@@H](C)N(Cc1ccc(OC)cc1)S(=O)(=O)N(Cc1ccccc1)[C@H](C(=O)OC)C(C)C | 7 | x | -8 | 9 | 50* | 7 | 58*
CC(C)=CCC/C(C)=C/CNC(=O)C[C@H]1C[C@H](C(=O)N2CCCCC2)[C@@]2(C)c3[nH]c4cc(CCC(=O)N(C)C)ccc4c3CCN2C1=O | -13 | x | x | 28 | 49* | 21 | -11
COc1ccccc1Cc1c(C(C)(C)C)nc2c3ccccc3ccn12 | x | x | -7 | x | x | x | x
Nc1ccc(-c2nc3cc(N)ccc3o2)cc1 | -11 | -9 | -8 | 11 | -7 | x | x
C[C@@H]1O[C@H](C2CCCC2)Cc2[nH]c(=S)[nH]c(=O)c21 | x | x | -5 | x | x | x | x
OC[C@@H]1CN(Cc2ccccc2)C[C@H](n2cnc3c(NC4CCCC4)ncnc32)O1 | x | x | -7 | x | x | x | x
COc1cccc2cc(-c3nc(-c4cccs4)cs3)c(=O)oc12 | -5 | 4 | -4 | 32 | 39 | 69* | -7
CCn1c(-c2ccc(N)cc2)nc2ccccc21 | -9 | -12 | 5 | 9 | -34 | x | x
C[C@@H]1CN([C@@H](C)CO)C(=O)CCCn2cc(nn2)CO[C@H]1CN(C)C(=O)Nc1cccc(C(F)(F)F)c1 | x | x | 1 | x | x | x | x
COC(=O)[C@H](CC(C)C)NC(=O)NC1CCCc2ccccc21 (stereo partly drawn) | 25 | 1 | 6 | 26 | 44 | 23 | 23
CCOC(=O)c1ccc(N=C2SC(C(=O)Nc3ccc(C(=O)O)cc3)CC(=O)N2Cc2cccs2)cc1 (stereo not drawn) | 25 | -2 | 5 | 27 | 35 | 18 | 7
C[C@H]1Cn2cnc(C(=O)N(C)Cc3ccccc3)c2C(=O)N1 | x | x | -7 | x | x | x | x
CCc1noc(C)c1C(=O)Oc1ccc(N(C)S(=O)(=O)c2ccc(C)cc2)cc1 | 8 | x | x | 9 | 55* | 5 | 5
Cc1noc(C)c1COc1ccc(C(=O)OCC(=O)N2CC(=O)Nc3ccccc32)cc1 | -2 | -5 | -5 | 35 | 82* | 76* | -7
